Data reported in ChEMBL document CHEMBL3259739, “Synthesis and structure-activity relationship of trisubstituted thiazoles as Cdc7 kinase inhibitors” (Eur J Med Chem, 2014).

What was measured:
[1] = target: T1, Serine/threonine-protein kinase Chk1 (Homo sapiens) (UniProt O14757); test: Inhibition of CHEK1 (unknown origin) at 1 uM relative to control; values are per cent of control
T1 sequence (whole entry): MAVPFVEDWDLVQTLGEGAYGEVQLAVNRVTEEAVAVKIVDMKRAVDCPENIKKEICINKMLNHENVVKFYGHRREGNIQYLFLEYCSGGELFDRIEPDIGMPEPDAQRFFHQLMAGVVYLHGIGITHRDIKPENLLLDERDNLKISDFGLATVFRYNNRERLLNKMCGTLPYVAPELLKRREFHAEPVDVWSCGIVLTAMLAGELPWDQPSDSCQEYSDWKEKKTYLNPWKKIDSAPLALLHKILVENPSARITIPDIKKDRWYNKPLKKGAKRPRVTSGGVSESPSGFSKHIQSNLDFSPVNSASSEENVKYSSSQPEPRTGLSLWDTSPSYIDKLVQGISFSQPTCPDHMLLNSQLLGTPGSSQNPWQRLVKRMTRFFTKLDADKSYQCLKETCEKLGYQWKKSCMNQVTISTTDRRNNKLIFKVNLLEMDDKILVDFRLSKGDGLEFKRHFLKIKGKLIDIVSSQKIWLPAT

[2] = target: T2, Ephrin type-B receptor 3 (Homo sapiens) (UniProt P54753); test: Inhibition of EPHB3 (unknown origin) at 1 uM relative to control; values are per cent of control
T2 sequence (whole entry): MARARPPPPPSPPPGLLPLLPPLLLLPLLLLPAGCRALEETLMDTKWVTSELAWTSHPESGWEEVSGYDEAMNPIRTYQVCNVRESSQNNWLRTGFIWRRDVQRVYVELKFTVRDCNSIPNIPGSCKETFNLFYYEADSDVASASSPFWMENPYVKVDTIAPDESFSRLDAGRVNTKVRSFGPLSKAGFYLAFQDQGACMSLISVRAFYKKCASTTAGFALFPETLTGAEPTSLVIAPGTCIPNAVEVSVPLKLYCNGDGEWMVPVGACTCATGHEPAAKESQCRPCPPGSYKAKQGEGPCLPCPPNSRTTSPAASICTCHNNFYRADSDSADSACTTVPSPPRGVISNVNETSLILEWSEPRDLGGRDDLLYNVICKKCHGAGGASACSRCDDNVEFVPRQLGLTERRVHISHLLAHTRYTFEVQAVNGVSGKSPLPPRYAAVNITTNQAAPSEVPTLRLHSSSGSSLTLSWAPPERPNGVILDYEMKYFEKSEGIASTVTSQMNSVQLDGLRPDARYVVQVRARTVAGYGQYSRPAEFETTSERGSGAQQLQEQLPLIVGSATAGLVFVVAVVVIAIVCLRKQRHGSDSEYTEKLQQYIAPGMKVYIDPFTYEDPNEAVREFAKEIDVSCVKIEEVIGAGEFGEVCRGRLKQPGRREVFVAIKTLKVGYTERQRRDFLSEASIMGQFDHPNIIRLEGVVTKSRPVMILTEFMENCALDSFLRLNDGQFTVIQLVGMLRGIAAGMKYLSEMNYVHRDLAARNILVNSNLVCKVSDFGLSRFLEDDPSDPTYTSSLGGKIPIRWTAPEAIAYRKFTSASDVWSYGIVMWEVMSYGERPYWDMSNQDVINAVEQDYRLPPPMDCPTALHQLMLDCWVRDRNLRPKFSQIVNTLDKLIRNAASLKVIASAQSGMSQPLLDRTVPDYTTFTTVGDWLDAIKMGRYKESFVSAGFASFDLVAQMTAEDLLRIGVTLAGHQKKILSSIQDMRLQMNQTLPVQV

[3] = Intrinsic clearance in rat liver microsomes at 1 uM after 30 mins by reverse phase HPLC analysis in presence of NADPH; format: ADME; conditions: read-out: CLH
How it was run: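 Reactions were stopped with MeCN after 0 or 30 min. Samples were analysed by reverse-phase HPLC–tandem MS to give intrinsic clearance (µl/min/mg).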

[4] = target: Fibroblast growth factor receptor 1 (Homo sapiens) (UniProt P11362); test: Inhibition of FGFR1 (unknown origin) at 1 uM relative to control; values are per cent of control
Fibroblast growth factor receptor 1 (Homo sapiens), sequence (P11362 22-822 limits assumed): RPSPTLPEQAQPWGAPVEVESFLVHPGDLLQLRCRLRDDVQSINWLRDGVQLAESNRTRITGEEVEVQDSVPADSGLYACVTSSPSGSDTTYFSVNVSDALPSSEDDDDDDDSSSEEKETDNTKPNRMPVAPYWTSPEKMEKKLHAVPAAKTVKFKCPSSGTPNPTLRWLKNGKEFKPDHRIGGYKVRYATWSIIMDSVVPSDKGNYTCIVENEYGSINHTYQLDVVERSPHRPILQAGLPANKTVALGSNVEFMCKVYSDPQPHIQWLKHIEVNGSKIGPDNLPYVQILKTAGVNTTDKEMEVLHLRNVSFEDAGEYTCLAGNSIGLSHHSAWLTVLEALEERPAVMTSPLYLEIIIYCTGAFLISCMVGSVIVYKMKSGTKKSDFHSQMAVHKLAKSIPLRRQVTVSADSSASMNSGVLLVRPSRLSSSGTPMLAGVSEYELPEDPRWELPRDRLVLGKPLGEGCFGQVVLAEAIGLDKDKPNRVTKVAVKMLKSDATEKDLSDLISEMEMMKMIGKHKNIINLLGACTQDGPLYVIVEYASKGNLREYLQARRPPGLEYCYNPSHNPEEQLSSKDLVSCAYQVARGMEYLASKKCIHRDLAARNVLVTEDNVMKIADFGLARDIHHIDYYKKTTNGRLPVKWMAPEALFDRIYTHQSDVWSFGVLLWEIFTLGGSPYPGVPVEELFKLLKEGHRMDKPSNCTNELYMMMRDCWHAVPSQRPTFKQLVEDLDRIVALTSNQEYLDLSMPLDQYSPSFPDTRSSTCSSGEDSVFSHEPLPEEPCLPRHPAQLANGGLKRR

[5] = target: Hepatocyte growth factor receptor (Homo sapiens) (UniProt P08581); test: Inhibition of MET (unknown origin) at 1 uM relative to control; values are per cent of control
Hepatocyte growth factor receptor (Homo sapiens), sequence (P08581 whole entry): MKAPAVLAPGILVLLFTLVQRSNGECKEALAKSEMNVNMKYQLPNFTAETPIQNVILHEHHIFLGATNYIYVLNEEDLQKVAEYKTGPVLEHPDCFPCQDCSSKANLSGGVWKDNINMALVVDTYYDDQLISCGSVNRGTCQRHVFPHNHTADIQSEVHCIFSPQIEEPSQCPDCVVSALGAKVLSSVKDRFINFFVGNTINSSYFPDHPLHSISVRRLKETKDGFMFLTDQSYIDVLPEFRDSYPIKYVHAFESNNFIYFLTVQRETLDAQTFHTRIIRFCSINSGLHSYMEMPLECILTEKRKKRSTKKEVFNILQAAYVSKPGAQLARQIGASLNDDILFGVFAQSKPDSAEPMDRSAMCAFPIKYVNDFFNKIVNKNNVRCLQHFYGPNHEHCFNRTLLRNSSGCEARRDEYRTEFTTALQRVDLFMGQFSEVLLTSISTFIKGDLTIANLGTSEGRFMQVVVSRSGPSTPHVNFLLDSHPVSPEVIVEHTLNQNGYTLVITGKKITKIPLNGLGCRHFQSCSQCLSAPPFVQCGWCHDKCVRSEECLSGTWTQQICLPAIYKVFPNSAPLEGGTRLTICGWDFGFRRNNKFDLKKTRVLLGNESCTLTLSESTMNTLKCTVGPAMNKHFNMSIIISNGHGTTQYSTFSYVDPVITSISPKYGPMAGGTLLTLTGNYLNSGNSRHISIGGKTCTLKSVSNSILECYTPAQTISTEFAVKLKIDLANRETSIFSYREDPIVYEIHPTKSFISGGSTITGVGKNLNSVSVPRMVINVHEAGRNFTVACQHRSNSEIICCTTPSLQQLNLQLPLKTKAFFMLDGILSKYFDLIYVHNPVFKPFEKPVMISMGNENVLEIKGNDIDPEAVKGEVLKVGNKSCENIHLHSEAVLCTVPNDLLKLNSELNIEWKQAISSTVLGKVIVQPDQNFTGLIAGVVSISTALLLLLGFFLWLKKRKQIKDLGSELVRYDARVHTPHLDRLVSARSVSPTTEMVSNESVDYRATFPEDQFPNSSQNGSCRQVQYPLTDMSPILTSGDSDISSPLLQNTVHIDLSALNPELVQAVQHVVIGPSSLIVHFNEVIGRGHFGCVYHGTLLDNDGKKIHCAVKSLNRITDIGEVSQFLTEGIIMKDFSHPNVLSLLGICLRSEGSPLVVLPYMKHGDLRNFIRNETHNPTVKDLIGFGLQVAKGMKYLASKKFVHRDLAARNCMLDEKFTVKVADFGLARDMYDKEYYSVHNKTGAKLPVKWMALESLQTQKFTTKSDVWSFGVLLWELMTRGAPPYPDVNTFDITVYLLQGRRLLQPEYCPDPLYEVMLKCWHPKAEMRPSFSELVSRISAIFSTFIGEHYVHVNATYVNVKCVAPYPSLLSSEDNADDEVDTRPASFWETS

[6] = target: Cyclin-dependent kinase 2 (Homo sapiens) (UniProt P24941); test: Inhibition of CDK2 (unknown origin) at 1 uM relative to control; values are per cent of control
[7] = target: Calcium/calmodulin-dependent protein kinase type II subunit delta (Homo sapiens) (UniProt Q13557); test: Inhibition of CAMK2D (unknown origin) at 1 uM relative to control; values are per cent of control
Calcium/calmodulin-dependent protein kinase type II subunit delta (Homo sapiens), sequence (Q13557 whole entry): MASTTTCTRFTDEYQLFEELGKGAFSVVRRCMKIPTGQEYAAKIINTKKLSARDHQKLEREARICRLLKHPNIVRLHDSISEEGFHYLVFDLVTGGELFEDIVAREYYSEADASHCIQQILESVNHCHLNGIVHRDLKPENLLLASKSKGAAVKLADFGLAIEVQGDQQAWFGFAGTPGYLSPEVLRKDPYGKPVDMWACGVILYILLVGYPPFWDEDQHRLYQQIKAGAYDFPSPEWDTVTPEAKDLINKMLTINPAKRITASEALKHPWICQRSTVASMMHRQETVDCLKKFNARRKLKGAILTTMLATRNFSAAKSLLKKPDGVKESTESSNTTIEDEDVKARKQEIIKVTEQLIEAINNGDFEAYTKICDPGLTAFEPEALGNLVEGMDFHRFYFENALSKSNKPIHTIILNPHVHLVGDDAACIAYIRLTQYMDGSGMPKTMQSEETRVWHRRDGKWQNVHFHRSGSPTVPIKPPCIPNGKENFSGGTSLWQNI

[8] = target: Tyrosine-protein kinase SYK (Homo sapiens) (UniProt P43405); test: Inhibition of SYK (unknown origin) at 1 uM relative to control; conditions: values are per cent of control
[9] = target: Tyrosine-protein kinase Lck (Homo sapiens) (UniProt P06239); test: Inhibition of LCK (unknown origin) at 1 uM relative to control; values are per cent of control
Tyrosine-protein kinase Lck (Homo sapiens), sequence (P06239 2-509 limits assumed): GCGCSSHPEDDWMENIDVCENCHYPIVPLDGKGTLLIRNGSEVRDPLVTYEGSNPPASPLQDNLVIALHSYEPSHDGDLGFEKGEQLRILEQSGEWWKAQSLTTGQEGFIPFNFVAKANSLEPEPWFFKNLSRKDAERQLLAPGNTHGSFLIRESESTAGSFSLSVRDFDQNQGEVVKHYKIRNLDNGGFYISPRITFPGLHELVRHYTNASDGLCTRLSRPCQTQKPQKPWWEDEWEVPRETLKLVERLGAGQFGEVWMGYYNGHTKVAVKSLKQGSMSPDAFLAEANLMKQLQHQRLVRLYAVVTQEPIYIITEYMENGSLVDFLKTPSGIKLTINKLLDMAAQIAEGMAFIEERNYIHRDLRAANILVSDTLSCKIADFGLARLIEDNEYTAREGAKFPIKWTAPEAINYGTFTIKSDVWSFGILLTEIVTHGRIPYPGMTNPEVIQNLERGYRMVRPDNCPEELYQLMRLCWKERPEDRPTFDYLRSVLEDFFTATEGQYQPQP

[10] = target: Tyrosine-protein kinase BTK (Homo sapiens) (UniProt Q06187); test: Inhibition of BTK (unknown origin) at 1 uM relative to control; values are per cent of control
Tyrosine-protein kinase BTK (Homo sapiens), sequence (Q06187 whole entry): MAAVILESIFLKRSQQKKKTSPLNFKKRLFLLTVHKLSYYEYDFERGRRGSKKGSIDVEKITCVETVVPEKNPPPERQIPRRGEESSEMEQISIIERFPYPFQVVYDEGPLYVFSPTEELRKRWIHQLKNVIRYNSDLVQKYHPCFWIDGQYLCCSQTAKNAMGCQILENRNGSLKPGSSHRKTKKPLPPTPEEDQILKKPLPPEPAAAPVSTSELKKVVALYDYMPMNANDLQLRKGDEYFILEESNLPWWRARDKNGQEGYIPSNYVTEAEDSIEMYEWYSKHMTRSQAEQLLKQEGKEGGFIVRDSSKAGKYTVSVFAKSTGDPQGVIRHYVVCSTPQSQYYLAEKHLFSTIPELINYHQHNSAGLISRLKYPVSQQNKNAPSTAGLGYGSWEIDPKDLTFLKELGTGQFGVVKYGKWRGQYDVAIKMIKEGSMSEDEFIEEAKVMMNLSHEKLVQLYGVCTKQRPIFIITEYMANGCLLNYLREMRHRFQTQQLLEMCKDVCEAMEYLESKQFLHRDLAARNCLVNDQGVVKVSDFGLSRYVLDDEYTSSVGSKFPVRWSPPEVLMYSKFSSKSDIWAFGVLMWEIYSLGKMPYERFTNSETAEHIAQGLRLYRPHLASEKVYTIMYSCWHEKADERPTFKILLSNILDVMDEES

[11] = target: T3, Rhodopsin kinase GRK1 (Homo sapiens) (UniProt Q15835); test: Inhibition of GRK1 (unknown origin) at 1 uM relative to control; values are per cent of control
T3 sequence (whole entry): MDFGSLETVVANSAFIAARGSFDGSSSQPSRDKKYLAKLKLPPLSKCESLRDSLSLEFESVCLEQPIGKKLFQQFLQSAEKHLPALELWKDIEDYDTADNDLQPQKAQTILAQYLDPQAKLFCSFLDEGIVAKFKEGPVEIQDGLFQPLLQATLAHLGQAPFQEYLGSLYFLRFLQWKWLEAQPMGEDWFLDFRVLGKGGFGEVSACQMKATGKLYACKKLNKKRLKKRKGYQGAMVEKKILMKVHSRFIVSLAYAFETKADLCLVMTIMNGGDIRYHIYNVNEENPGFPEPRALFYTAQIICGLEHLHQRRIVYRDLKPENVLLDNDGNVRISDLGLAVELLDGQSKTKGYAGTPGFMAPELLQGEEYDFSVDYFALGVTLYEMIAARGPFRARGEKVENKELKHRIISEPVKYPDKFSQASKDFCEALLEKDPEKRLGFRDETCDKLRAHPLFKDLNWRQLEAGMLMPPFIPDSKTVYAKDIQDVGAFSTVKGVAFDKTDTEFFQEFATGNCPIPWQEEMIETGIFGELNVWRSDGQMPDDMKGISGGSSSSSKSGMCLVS

Row | SMILES | residual activity [1] [%] | residual activity [2] [%] | microsomal CLint at 1 µM [3] [µL/min/mg] | residual activity [4] [%] | residual activity [5] [%] | residual activity [6] [%] | residual activity [7] [%] | residual binding, % of control [8] [%] | residual activity [9] [%] | residual activity [10] [%] | residual activity [11] [%]
1 | CCOC(=O)c1sc(-c2ccncc2)nc1O | 100 | 71 | < 14 | 89 | 81 | 100 | 79 | 97 | 76 | 92 | 99
2 | NC(=O)c1sc(-c2ccnc(N)n2)nc1-c1ccc(Cl)cc1Cl | 100 | 86 | 22 | 87 | 88 | 100 | 90 | 72 | 100 | 75 | 75
3 | COc1ccc(-c2nc(-c3ccnc(N)n3)sc2C(N)=O)c(Cl)c1 | 78 | 97 | 99 | 100 | 86 | 84 | 93 | 56 | 74 | 76 | 100
